From ChEMBL document CHEMBL2311276, “Synthesis of amidine and bis amidine derivatives and their evaluation for anti-inflammatory and anticancer activity” (Eur J Med Chem, 2013)

Experiments:
HCT-15 [1] = test: Cytotoxicity against human HCT15 cells assessed as growth inhibition at 1 x 10 '-5 M after 24 hrs by MTT assay; assay type: functional; settings: HCT-15, 24 h, read-out: GI
How it was run: (§1)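 MTT screen at a single concentration of 1 × 10⁻⁵ M, 24 h exposure. Seeding was 5 × 10³ cells/well in RPMI-1640 with 2 mM glutamine. Vehicle was 0.1% final DMSO. MTT was added for 4 h at 37 °C, formazan dissolved in DMSO/glycine buffer (pH 10.5), and A570 read. Percent growth inhibition was calculated against vehicle-treated cells; triplicate, mean of three independent experiments.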

HepG2 [2] = test: Cytotoxicity against human HepG2 cells assessed as growth inhibition at 1 x 10 '-5 M after 24 hrs by MTT assay; assay type: functional; settings: HepG2, 24 h, read-out: GI; how it was run: as §1
PA-1 [3] = test: Cytotoxicity against human PA1 cells assessed as growth inhibition at 1 x 10 '-5 M after 24 hrs by MTT assay; assay type: functional; settings: PA-1, 24 h, read-out: GI; how it was run: as §1
NCI-H522 [4] = test: Cytotoxicity against human NCI-H522 cells assessed as growth inhibition at 1 x 10 '-5 M after 24 hrs by MTT assay; assay type: functional; settings: NCI-H522, 24 h, read-out: GI; how it was run: as §1
T47D [5] = test: Cytotoxicity against human T47D cells assessed as growth inhibition at 1 x 10 '-5 M after 24 hrs by MTT assay; assay type: functional; settings: read-out: GI; how it was run: as §1
Rattus norvegicus = test: Antiinflammatory activity in Charles Foster albino rat assessed as inhibition of carrageenan-induced paw edema at 50 mg/kg, po administered 30 mins before carrageenan challenge measured after 1 to 3 hrs by plethysmometer analysis; assay type: functional
How it was run: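 Rats of both sexes (120–160 g; pregnant females excluded), five per group, were dosed orally at 50 mg/kg. After 30 min, 0.20 mL of freshly prepared 1% carrageenan in 0.9% NaCl was injected into the plantar aponeurosis of the hind paw. Paw volume was read by water plethysmometer before and 1–3 h later. Percent inhibition was taken against a carrageenan-only control group of five rats.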

COS-1 = test: Cytotoxicity against african green monkey COS1 cells after 24 hrs by MTT assay; assay type: cell-based; settings: Chlorocebus aethiops, COS-1, 24 h
PA-1 [6] = test: Cytotoxicity against human PA1 cells after 24 hrs by MTT assay; assay type: functional, cell-based; settings: PA-1, 24 h
How it was run: (§2)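 Cell lines came from NCCS Pune and were grown in RPMI-1640 with 2 mM glutamine, pH 7.4. Cells were seeded at 5 × 10³ per well and exposed to serial dilutions in DMSO for 24 h, with 0.1% final DMSO as vehicle control. MTT (5 mg/ml) was added for 4 h at 37 °C. Formazan was dissolved in DMSO plus Sorensen glycine buffer (pH 10.5) and read at 570 nm. IC50 came from % inhibition versus vehicle; triplicate, mean ± SD of three experiments.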

HepG2 [7] = test: Cytotoxicity against human HepG2 cells after 24 hrs by MTT assay; assay type: functional, cell-based; settings: HepG2, 24 h; how it was run: as §2
NCI-H522 [8] = test: Cytotoxicity against human NCI-H522 cells after 24 hrs by MTT assay; assay type: functional, cell-based; settings: NCI-H522, 24 h; how it was run: as §2
HCT-15 [9] = test: Cytotoxicity against human HCT15 cells after 24 hrs by MTT assay; assay type: functional, cell-based; settings: HCT-15, 24 h; how it was run: as §2
T47D [10] = test: Cytotoxicity against human T47D cells after 24 hrs by MTT assay; assay type: functional, cell-based; how it was run: as §2

SMILES | inhibition of growth at 10 µM (HCT-15 [1]) [%] | inhibition of growth at 10 µM (HepG2 [2]) [%] | inhibition of growth at 10 µM (PA-1 [3]) [%] | inhibition of growth at 10 µM (NCI-H522 [4]) [%] | inhibition of growth at 10 µM (T47D [5]) [%] | inhibition in vivo at 50 mg/kg (Rattus norvegicus) [%] | IC50 (COS-1) [µM] | IC50 (PA-1 [6]) [µM] | IC50 (HepG2 [7]) [µM] | IC50 (NCI-H522 [8]) [µM] | IC50 (HCT-15 [9]) [µM] | IC50 (T47D [10]) [µM]
N=C(Nc1ccc(-c2ccc(NC(=N)c3ccccn3)cc2)cc1)c1ccccn1 | 16 | 23 | 37 | 32 | 2 | 26 | – | – | – | – | – | –
N=C(Nc1ccc(-c2ccc(NC(=N)c3ccncc3)cc2)cc1)c1ccncc1 | 3 | 48 | 7 | 36 | 12 | 15 | 50 | 42.5 | 11.9 | 13.4 | 124 | 34.1
N=C(NCCN1CCOCC1)c1cnccn1 | 6 | 52 | 51 | 35 | 13 | 15 | 173 | 13.6 | 9.4 | 18.2 | 78.3 | 55.4
N=C(NCc1cccnc1)c1ccccn1 | 23 | 42 | 36 | 9 | 23 | 10 | – | – | – | – | – | –
N=C(NCc1cccnc1)c1ccncc1 | 22 | 20 | 21 | 7 | 22 | 0 | – | – | – | – | – | –
N=C(NCc1cccnc1)c1cnccn1 | 3 | 26 | 23 | 11 | 23 | 18 | – | – | – | – | – | –
N=C(NCCN1CCNCC1)c1ccccn1 | 24 | 27 | 40 | 8 | 14 | 11 | – | – | – | – | – | –
N=C(NCCN1CCNCC1)c1ccncc1 | 13 | 10 | 46 | 17 | 6 | 0 | 147 | 19.3 | 191 | 35.3 | 35.4 | 184
N=C(NCCN1CCNCC1)c1cnccn1 | 28 | 23 | 36 | 9 | 22 | 20 | – | – | – | – | – | –
N=C(NCCCCNC(=N)c1ccccn1)c1ccccn1 | 5 | 26 | 27 | 38 | 29 | 14 | – | – | – | – | – | –
N=C(NCCCCNC(=N)c1ccncc1)c1ccncc1 | 5 | 50 | 10 | 20 | 27 | 15 | 246 | 49.2 | 11.2 | 36.6 | 87.8 | 43
